From ChEMBL document CHEMBL1143773, “Synthesis and studies on antidepressant and anticonvulsant activities of some 3-(2-furyl)-pyrazoline derivatives” (Eur J Med Chem, 2007)
Activity calls are given as the source filed them. The rule behind the calls is not given here.

Legend:
Mus musculus [1] = assay: Neurotoxicity in Albino mouse at 30 mg/kg, ip after 4 hrs by RotaRod test; assay type: toxicity, organism-based; parameters: dose 30 mg/kg, route intraperitoneal; details: in vivo
In short: (§1)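 Phase I protocol of the NINCDS antiepileptic drug development programme in albino mice, covering MES, subcutaneous pentylenetetrazole (metrazol) and rotarod neurotoxicity. Doses were 30, 100 and 300 mg/kg, read at 1/2 h and 4 h. One animal per dose and time point, scored as 0/1 (no activity) or 1/1 (noticeable activity).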

Mus musculus [2] = assay: Neurotoxicity in Albino mouse at 100 mg/kg, ip after 4 hrs by RotaRod test; assay type: toxicity, organism-based; parameters: dose 100 mg/kg, route intraperitoneal; details: in vivo; in short: as §1
Mus musculus [3] = assay: Neurotoxicity in Albino mouse at 300 mg/kg, ip after 4 hrs by RotaRod test; assay type: toxicity, organism-based; parameters: dose 300 mg/kg, route intraperitoneal; details: in vivo; in short: as §1
Mus musculus [4] = assay: Anticonvulsant activity against metrazole-induced seizures in Albino mouse at 100 mg/kg, ip after 30 mins by scMet assay; assay type: functional, organism-based; parameters: dose 100 mg/kg; in short: as §1
Mus musculus [5] = assay: Antidepressant activity in Albino mouse assessed as duration of immobility at 10 mg/kg, ip by forced-swimming test; assay type: functional; details: route intraperitoneal
In short: (§2)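 Porsolt forced-swim test in albino mice. Drug given ip at 0.5 ml/20 g body weight, 1 h before testing. Controls received 1% aqueous Tween 80. Each mouse was placed singly in a water-filled Plexiglas cylinder for 6 min. Immobility (floating upright with only slight movements to stay afloat) was timed over the last 4 min.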

Mus musculus [6] = assay: Antidepressant activity in Albino mouse assessed as duration of immobility at 10 mg/kg, ip by forced-swimming test relative to control; assay type: functional; details: route intraperitoneal; in short: as §2
Mus musculus [7] = assay: Anticonvulsant activity in Albino mouse by MES test at 30mg/kg, ip after 30 mins; assay type: functional, organism-based; in short: as §1
Mus musculus [8] = assay: Anticonvulsant activity in Albino mouse by MES test at 100 mg/kg, ip after 30 mins; assay type: functional, organism-based; parameters: dose 100 mg/kg; in short: as §1
Mus musculus [9] = assay: Anticonvulsant activity in Albino mouse by MES test at 300 mg/kg, ip after 30 mins; assay type: functional, organism-based; parameters: dose 300 mg/kg; in short: as §1
Mus musculus [10] = assay: Anticonvulsant activity against metrazole-induced seizures in Albino mouse at 30 mg/kg, ip after 30 mins by scMet assay; assay type: functional, organism-based; parameters: dose 30 mg/kg; in short: as §1
Mus musculus [11] = assay: Anticonvulsant activity against metrazole-induced seizures in Albino mouse at 300 mg/kg, ip after 30 mins by scMet assay; assay type: functional, organism-based; parameters: dose 300 mg/kg; in short: as §1
Mus musculus [12] = assay: Anticonvulsant activity in Albino mouse at 30 mg/kg, ip after 4 hrs by MES test; assay type: functional, organism-based; parameters: dose 30 mg/kg; in short: as §1
Mus musculus [13] = assay: Anticonvulsant activity in Albino mouse at 100 mg/kg, ip after 4 hrs by MES test; assay type: functional, organism-based; parameters: dose 100 mg/kg; in short: as §1
Mus musculus [14] = assay: Anticonvulsant activity in Albino mouse at 300 mg/kg, ip after 4 hrs by MES test; assay type: functional, organism-based; parameters: dose 300 mg/kg; in short: as §1
Mus musculus [15] = assay: Anticonvulsant activity against metrazole-induced seizures in Albino mouse at 30 mg/kg, ip after 4 hrs by scMet; assay type: functional, organism-based; parameters: dose 30 mg/kg; in short: as §1
Mus musculus [16] = assay: Anticonvulsant activity against metrazole-induced seizures in Albino mouse at 100 mg/kg, ip after 4 hrs by scMet assay; assay type: functional, organism-based; parameters: dose 100 mg/kg; in short: as §1
Mus musculus [17] = assay: Anticonvulsant activity against metrazole-induced seizures in Albino mouse at 300 mg/kg, ip after 4 hrs by scMet assay; assay type: functional, organism-based; parameters: dose 300 mg/kg; in short: as §1
Mus musculus [18] = assay: Neurotoxicity in Albino mouse at 30 mg/kg, ip after 30 mins by RotaRod test; assay type: toxicity, organism-based; parameters: dose 30 mg/kg, route intraperitoneal; details: in vivo, 0.5 h; in short: as §1
Mus musculus [19] = assay: Neurotoxicity in Albino mouse at 100 mg/kg, ip after 30 mins by RotaRod test; assay type: toxicity, organism-based; parameters: dose 100 mg/kg, route intraperitoneal; details: in vivo, 0.5 h; in short: as §1
Mus musculus [20] = assay: Neurotoxicity in Albino mouse at 300 mg/kg, ip after 30 mins by RotaRod test; assay type: toxicity, organism-based; parameters: dose 300 mg/kg, route intraperitoneal; details: in vivo, 0.5 h; in short: as §1

| Compound | Activity (Mus musculus [1]) | Activity (Mus musculus [2]) | Activity (Mus musculus [3]) | Activity (Mus musculus [4]) | Activity (Mus musculus [5]) [s] | Activity (Mus musculus [6]) [%] | Activity (Mus musculus [7]) | Activity (Mus musculus [8]) | Activity (Mus musculus [9]) | Activity (Mus musculus [10]) | Activity (Mus musculus [11]) | Activity (Mus musculus [12]) | Activity (Mus musculus [13]) | Activity (Mus musculus [14]) | Activity (Mus musculus [15]) | Activity (Mus musculus [16]) | Activity (Mus musculus [17]) | Activity (Mus musculus [18]) | Activity (Mus musculus [19]) | Activity (Mus musculus [20]) |
| --- | --- | --- | --- | --- | --- | --- | --- | --- | --- | --- | --- | --- | --- | --- | --- | --- | --- | --- | --- | --- |
| C=CCNC(=S)N1N=C(c2ccco2)CC1c1ccccc1 (stereo not given) | Not Active | Not Active | Not Active | inactive | 190 | -9.52 | inactive | Active | Active | inactive | inactive | inactive | inactive | inactive | inactive | inactive | inactive | Not Active | Not Active | Not Active |
| CCNC(=S)N1N=C(c2ccco2)CC1c1ccco1 (stereo not given) | Not Active | Not Active | Not Active | Active | 211 | 0.48 | inactive | inactive | inactive | Active | Active | inactive | inactive | inactive | inactive | inactive | Active | Not Active | Not Active | Not Active |
